Source: PubChem (Sanford-Burnham Center for Chemical Genomics)
This is a sample that favours compounds with a hit; in the whole collection about 1.8% have one here.
SKN-1 block = blocks SKN-1 activity in C. elegans | C. elegans VP596 Pgst-4::GFP/RFP ratio, acrylamide-induced, 24 h | inhibition, % at 21.8 µM | 0.49% of 360,000 active;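 active = interference check ratio from 0.5 to 1.5 plus GFP to RFP signal ratio inhibition reaching or exceeding a fixed threshold, cut at about 30% in these data, passing the limit was not always enough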
PABP polyA inh = PABP-poly(A) binding inhibition; PABP-poly(A) RNA binding, fluorescence polarization; calls only at 35 µM; P11940; 1% of 290,000 active;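 note: calls also rest on retests at 20 µM and on dose response follow-up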
Target sequence (P11940 whole entry, looked up): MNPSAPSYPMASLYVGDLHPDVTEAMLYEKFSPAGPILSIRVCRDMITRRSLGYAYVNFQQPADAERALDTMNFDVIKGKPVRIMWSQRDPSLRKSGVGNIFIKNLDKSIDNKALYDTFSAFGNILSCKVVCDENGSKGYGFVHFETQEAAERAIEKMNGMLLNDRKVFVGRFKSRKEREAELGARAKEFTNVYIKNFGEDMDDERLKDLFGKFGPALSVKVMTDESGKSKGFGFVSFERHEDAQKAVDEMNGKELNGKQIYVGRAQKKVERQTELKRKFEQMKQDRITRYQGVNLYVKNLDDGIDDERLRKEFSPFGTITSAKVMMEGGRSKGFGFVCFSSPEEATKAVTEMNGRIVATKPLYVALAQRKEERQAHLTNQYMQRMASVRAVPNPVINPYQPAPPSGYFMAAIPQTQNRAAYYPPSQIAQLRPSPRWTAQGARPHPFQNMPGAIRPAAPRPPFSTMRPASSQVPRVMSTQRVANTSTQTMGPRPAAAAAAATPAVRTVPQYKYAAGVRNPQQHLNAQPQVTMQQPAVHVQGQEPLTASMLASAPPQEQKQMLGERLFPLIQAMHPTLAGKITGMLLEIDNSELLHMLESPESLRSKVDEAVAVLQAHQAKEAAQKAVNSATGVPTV
PABP1 MLLE inh = inhibitors of microRNA-mediated deadenylation, human PABP1 MLLE binding. GST-MLLE / FITC-PAM2 fluorescence polarization. inhibition, % at 20 µM. 0.36% of 360,000 active; in the data active = inhibition above about 35%, passing the limit was not always enough
eIF4H FP inh = inhibitors of RNA binding by human eIF4H; Q15056; eIF4H fluorescence polarization binding assay; inhibition, % at 35 µM; 0.94% of 290,000 active; AID 2012;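 note: calls also rest on retests at 20 µM and on dose response follow-up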
MT1-MMP act inh = MT1-MMP (human) activation inhibition; P50281; HT1080 RFP-PRO-GFP cells, GFP/RFP ratio fluorescence, overnight; percent of plate control window, DMSO zero; GFP/RFP ratio change, % at 20 µM; 0.061% of 360,000 active; AID 651647;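 active = GFP/RFP ratio change of at least 30% with cell ATP level not reduced by more than half and red fluorescence within 50% of control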
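Material – HT1080 RFP-PRO-GFP cells · Control set – DMSO wells and RFP-L50D-GFP cells · Incubation – overnight cell settling, then overnight compound exposure, 37 °C, 5% CO2 · Compound dosing – single-point 20 µM compound, 1% DMSO · Read-out – GFP/RFP fluorescence ratio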
A number is an active result. Unless noted, the rule behind the calls is not given here.

Screening S=C(Nc1ccccc1)Nc1ccccn1 returned SKN-1 block inactive, PABP1 MLLE inh inactive and MT1-MMP act inh inactive.
`COc1ccc(/C=C\C(=O)NCc2ccc3c(c2)cc(C)n3C)cc1OC` gave SKN-1 block inactive, PABP polyA inh inactive, PABP1 MLLE inh inactive, eIF4H FP inh inactive and MT1-MMP act inh inactive.
For O=C(O)C1Nc2c(O)cccc2C2C=CCC12 (stereo unspecified) the results were SKN-1 block inactive, PABP polyA inh inactive, PABP1 MLLE inh inactive, eIF4H FP inh 99.3 and MT1-MMP act inh inactive.
Screening CCCCC1OC2(C)OC(=N)C1(C#N)C(C#N)(C#N)C2c1ccccc1 (stereo unspecified) returned SKN-1 block 44, PABP polyA inh inactive, PABP1 MLLE inh inactive, eIF4H FP inh inconclusive and MT1-MMP act inh inactive.
COc1ccc(C(C)C)cc1-c1cncc(NC(C)=O)n1 was read as SKN-1 block inactive, PABP1 MLLE inh inactive and MT1-MMP act inh inactive.
Screening CN1/C(=C/c2cc[n+](C)c3ccccc23)C=Cc2ccccc21 returned SKN-1 block inactive, PABP polyA inh inactive, PABP1 MLLE inh inactive, eIF4H FP inh inactive and MT1-MMP act inh 64.
`COc1ccc(O)c(C(=O)c2cc(SCC(=O)O)c3nc4sc5c(c4c(=O)n3c2)CCCC5)c1` gave SKN-1 block inactive, PABP polyA inh active, PABP1 MLLE inh inactive, eIF4H FP inh 80.6 and MT1-MMP act inh inactive.
COCCNC(=O)C1(C)CCN(C(=O)c2sccc2C)C1 (stereo unspecified) was read as SKN-1 block inactive, PABP1 MLLE inh inactive and MT1-MMP act inh inactive.
`NNC(=O)c1cc(Cl)ccc1Cl` gave SKN-1 block inactive, PABP polyA inh inactive, PABP1 MLLE inh inactive, eIF4H FP inh inactive and MT1-MMP act inh inactive.
Screening CC(=O)NNC(=O)c1sc(=S)n2c1[nH]c(=O)c1sccc12 returned SKN-1 block inactive, PABP polyA inh active, PABP1 MLLE inh inactive, eIF4H FP inh 53.6 and MT1-MMP act inh inactive.
`O=C1C2C3C=CC(CC3)C2C(=O)N1c1nccs1` (stereo unspecified) gave SKN-1 block inactive, PABP polyA inh active, PABP1 MLLE inh inactive, eIF4H FP inh 105 and MT1-MMP act inh inactive.
`CC(C)(C)[C@@H]1CCC(=O)N(CC[C@H](Sc2ccc(Br)cc2)c2ccccc2)CC1` gave SKN-1 block inactive, PABP1 MLLE inh inactive and MT1-MMP act inh inactive.
CCC(=O)Nc1ccc(-c2nnc(SCC(=O)Nc3nccs3)n2C)cc1 was read as SKN-1 block inactive, PABP polyA inh active, PABP1 MLLE inh inactive, eIF4H FP inh inactive and MT1-MMP act inh inactive.
Screening CCN(CC)c1ccc(NC(=O)CCN2C(=O)c3ccccc3S2(=O)=O)c(C)c1 returned SKN-1 block inactive, PABP1 MLLE inh inactive and MT1-MMP act inh inactive.
`CC(C)N(Cc1ccccc1)C(=O)COC(=O)c1cc[n+]([O-])cc1` gave SKN-1 block inactive, PABP1 MLLE inh inactive and MT1-MMP act inh inactive.
For CC(C(=O)N1CCN(C)CC1)N1C(=O)c2ccccc2C1=O (stereo unspecified) the results were SKN-1 block 36, PABP polyA inh inactive, PABP1 MLLE inh inactive, eIF4H FP inh inactive and MT1-MMP act inh inactive.
For COC(=O)C1=CN(c2ccc(C(C)(C)C)cc2)C(N)=C(C#N)C1c1cccc([N+](=O)[O-])c1 (stereo unspecified) the results were SKN-1 block inactive and MT1-MMP act inh inactive.
For C#CCN1N=C(c2ccc(C)cc2)CSC1=O the results were SKN-1 block inactive, PABP1 MLLE inh inactive and MT1-MMP act inh inactive.
For CCOC(=O)C1(Cc2ccccc2)CCCN(C(=O)c2cnn(CC)c2)C1 (stereo unspecified) the results were SKN-1 block inactive, PABP polyA inh inactive, PABP1 MLLE inh inactive, eIF4H FP inh inactive and MT1-MMP act inh inactive.
`Cc1nnc(-c2ccco2)c2cn(-c3cccc(Br)c3)nc12` gave SKN-1 block inactive, PABP polyA inh inactive, PABP1 MLLE inh inactive, eIF4H FP inh 64 and MT1-MMP act inh inactive.
Screening c1cc(CNc2ccc3c(c2)OCO3)ccn1 returned SKN-1 block 36.9, PABP polyA inh inactive, PABP1 MLLE inh 79.5, eIF4H FP inh inactive and MT1-MMP act inh inactive.
`COc1ccc(Cn2cc(CN3CCOCC3)nn2)cc1` gave SKN-1 block inactive, PABP1 MLLE inh inactive and MT1-MMP act inh inactive.
Cc1ccccc1-c1n[nH]c(=S)n1/N=C/C=C/c1ccco1 was read as SKN-1 block inactive, PABP polyA inh active, PABP1 MLLE inh inactive, eIF4H FP inh 82.1 and MT1-MMP act inh inactive.
Screening O=C(Nc1nnc(C2CC2)s1)C1CCCO1 (stereo unspecified) returned SKN-1 block inactive, PABP polyA inh inactive, PABP1 MLLE inh inactive, eIF4H FP inh 0.7 and MT1-MMP act inh inactive.
`CC(C)(C)NC(=O)C(C1CC1)n1c(-c2ccccc2)nc2ccccc21` (stereo unspecified) gave SKN-1 block inactive and MT1-MMP act inh inactive.
`NC(=O)Cn1c(=O)n(Cc2ccco2)c(=O)c2c3c(sc21)CCCCC3` gave SKN-1 block inactive, PABP polyA inh active, PABP1 MLLE inh inactive, eIF4H FP inh 98 and MT1-MMP act inh inactive.
For CCC(C)CN1C(=O)CN(S(C)(=O)=O)CC1(C)C(=O)NC(C)C (stereo unspecified) the results were SKN-1 block inactive and MT1-MMP act inh inactive.
For COc1ccc(-c2ccc3c(c2)C2CC3CCN2C(=O)C(C)(C)C)cc1 (stereo unspecified) the results were SKN-1 block inactive, PABP1 MLLE inh inactive and MT1-MMP act inh inactive.
Screening CNc1ccc(Cl)cc1C(N)=O returned SKN-1 block inactive, PABP polyA inh active, PABP1 MLLE inh inactive, eIF4H FP inh inactive and MT1-MMP act inh inactive.
`N#CC1=C(N)N(c2ccccc2)C(=O)C1` gave SKN-1 block inactive, PABP polyA inh active, PABP1 MLLE inh inactive, eIF4H FP inh inactive and MT1-MMP act inh inactive.
For COc1ccc(C(=O)Nc2c(N)nc[nH]c2=O)cc1 the results were SKN-1 block inactive, PABP1 MLLE inh inactive and MT1-MMP act inh inactive.
Screening O=C(Nc1ccccc1C(=O)NC1CC1)c1ccccc1F returned SKN-1 block inactive, PABP1 MLLE inh inactive and MT1-MMP act inh inactive.
CC1CCCN(c2ccc([N+](=O)[O-])s2)C1 (stereo unspecified) was read as SKN-1 block inactive, PABP polyA inh inactive, PABP1 MLLE inh inactive, eIF4H FP inh inactive and MT1-MMP act inh inactive.
O=C(O)CCN(CC(=O)c1ccc(Cl)cc1)S(=O)(=O)c1ccc([N+](=O)[O-])cc1 was read as SKN-1 block inactive, PABP1 MLLE inh inactive and MT1-MMP act inh inactive.
